Measurements published in ChEMBL document CHEMBL3351507, “11H-Pyrido[3',2':4,5]pyrrolo[3,2-c]cinnoline and pyrido[3',2':4,5]pyrrolo[1,2-c][1,2,3]benzotriazine: two new ring systems with antitumor activity” (2014).
Active and inactive are the calls of the source. The calls are words filed in the database; no cut-off is given here.

What was measured:
[1] = test system: LoVo; assay: Cytotoxicity against human LoVo cells assessed as growth inhibition after 72 hrs by MTT assay; type: functional
In short: (§1)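 Cells were grown in medium with 10% heat-inactivated FBS plus penicillin/streptomycin: RPMI-1640 for Jurkat and CEM, DMEM for A-431, HAM's F12 for LoVo. The doxorubicin-resistant LoVo subclone was kept with 0.1 µg/mL doxorubicin. Cells were seeded at 5x10^3 per well and pre-incubated 24 h at 37 °C.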

[2] = Cytotoxicity against human LoVo/DX cells assessed as growth inhibition after 72 hrs by MTT assay; type: functional; in short: as §1
[3] = test system: LoVo; assay: Resistance index, ratio of GI50 for human LoVo/DX cells to GI50 for human LoVo cells; type: functional
In short: (§2)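 CEMVbl-100 (vinblastine-selected CEM) was grown in RPMI-1640 with 0.1 µg/mL vinblastine. LoVoDoxo was grown in HAM's F12 with 0.1 µg/mL doxorubicin; parental CEM and LoVo were grown without drug. Media had 10% FBS. 5x10^3 cells were seeded, preincubated 24 h at 37 °C, then exposed 72 h to compound (DMSO <1%). Read-out was MTT; GI50 came from dose-response curves of ≥3 experiments. RI = GI50 resistant / GI50 parental.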

[4] = biological target: T1, DNA topoisomerase 1 (Homo sapiens) (UniProt P11387); assay: Inhibition of human DNA topoisomerase 1-mediated DNA single strand cleavage at 5 to 100 uM after 30 mins by agarose gel electrophoresis relative to untreated control
T1 sequence (whole entry): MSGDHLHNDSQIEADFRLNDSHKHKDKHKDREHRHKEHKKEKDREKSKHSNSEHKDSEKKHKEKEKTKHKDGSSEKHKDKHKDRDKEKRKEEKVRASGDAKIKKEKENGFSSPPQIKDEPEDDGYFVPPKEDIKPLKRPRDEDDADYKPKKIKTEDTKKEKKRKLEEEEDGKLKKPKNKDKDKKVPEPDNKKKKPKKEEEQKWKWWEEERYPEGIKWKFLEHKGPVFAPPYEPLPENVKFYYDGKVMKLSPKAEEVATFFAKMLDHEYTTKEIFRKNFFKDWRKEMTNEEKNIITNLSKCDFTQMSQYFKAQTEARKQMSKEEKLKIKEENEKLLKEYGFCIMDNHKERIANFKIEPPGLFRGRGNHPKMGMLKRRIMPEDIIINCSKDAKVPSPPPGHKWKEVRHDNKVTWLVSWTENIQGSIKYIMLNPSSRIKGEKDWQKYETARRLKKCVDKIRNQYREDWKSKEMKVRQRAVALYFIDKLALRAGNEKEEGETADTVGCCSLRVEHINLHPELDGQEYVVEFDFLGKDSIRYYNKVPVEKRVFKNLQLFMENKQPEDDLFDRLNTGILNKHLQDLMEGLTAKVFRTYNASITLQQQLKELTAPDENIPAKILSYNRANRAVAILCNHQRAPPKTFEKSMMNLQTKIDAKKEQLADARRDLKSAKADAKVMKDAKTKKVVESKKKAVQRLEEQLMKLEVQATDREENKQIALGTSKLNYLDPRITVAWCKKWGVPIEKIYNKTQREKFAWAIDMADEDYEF
In short: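 Reactions were set up as for relaxation: human topoisomerase I, 0.250 µg pBR322, compound 5-100 µM, 37 °C for 30 min, stopped with SDS/proteinase K. Samples were run on 0.8% agarose containing 0.5 µg/mL ethidium bromide, then destained in water, so that cleaved/nicked DNA could be detected under UV.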

[5] = test system: CCRF-CEM; assay: Cytotoxicity against human CEM cells assessed as growth inhibition after 72 hrs by MTT assay; type: functional; in short: as §1
[6] = test system: CCRF-CEM; assay: Cytotoxicity against human vinblastin-resistant CEM cells assessed as growth inhibition after 72 hrs by MTT assay; type: functional; in short: as §2
[7] = test system: CCRF-CEM; assay: Resistance index, ratio of GI50 for human vinblastin-resistant CEM cells to GI50 for human CEM cells; type: functional; in short: as §2

SMILES: COc1cccc2c1C(=O)c1c(O)c3c(c(O)c1C2=O)C[C@@](O)(C(=O)CO)C[C@@H]3O[C@H]1C[C@H](N)[C@H](O)[C@H](C)O1 [DOXORUBICIN]
- GI50 [1]: 120 nM
- GI50 [2]: 13.5 µM
- Ratio [3]: 112.5

SMILES: CC[C@@]1(O)C(=O)OCc2c1cc1n(c2=O)Cc2cc3ccccc3nc2-1
- Activity [4]: Active

SMILES: CC[C@]1(O)C[C@@H]2CN(CCc3c([nH]c4ccccc34)[C@@](C(=O)OC)(c3cc4c(cc3OC)N(C)[C@H]3[C@@](O)(C(=O)OC)[C@H](OC(C)=O)[C@]5(CC)C=CCN6CC[C@]43[C@@H]65)C2)C1 [VINBLASTINE]
- GI50 [5]: 4 nM
- GI50 [6]: 210 nM
- Ratio [7]: 525
